Measurements: ChEMBL document CHEMBL4350976, “Sequence modification of heptapeptide selected by phage display as homing device for HT-29 colon cancer cells to improve the anti-tumour activity of drug delivery systems” (Eur J Med Chem, 2019)
Where a SMILES comes first, the peptide text is derived from it. The star is where a group is joined. X1 = COc1cccc2c1C(=O)c1c(O)c3c(c(O)c1C2=O)C[C@@](O)(/C(C)=N/OCC(=O)*)C[C@@H]3O[C@H]1C[C@H](N)[C@H](O)[C@H](C)O1

Experiments:
HT-29 = experiment: Cytostatic activity against human HT-29 cells preincubated for 24 hrs under serum free condition followed by compound washout and further incubation for 48 hrs in presence of serum by MTT assay; type: functional, cell-based
How it was run: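 HT-29 cells were exposed to the compound for 24 h, washed, and kept a further 48 h. Viability was read by MTT. Absorbances were normalized to untreated controls and fitted by nonlinear regression to dose-response curves to give IC50.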

[1] = Retention time of the compound using 0.1% TFA in water and 0.1% TFA in acetonitrile-water (80:20 v/v) as eluents by RP-HPLC analysis; type: physicochemical
How it was run: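 Analytical RP-HPLC. Eluent A was 0.1% TFA in water and eluent B was 0.1% TFA in acetonitrile-water (80:20, v/v). Gradient: 0% B held to 5 min, then to 90% B at 50 min. Flow 1 mL/min, detection at 220 nm. The column was a Phenomenex Aeris Peptide XB-C18 (250×4.6 mm, 3.6 μm) or a Nucleosil C18 (5 μm, 100 Å, 250×4.6 mm), depending on the conjugate series.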

Structure (SMILES)	IC50 (HT-29)	Retention time [1]	Retention_time [1]
COc1cccc2c1C(=O)c1c(O)c3c(c(O)c1C2=O)C[C@@](O)(/C(C)=N/OCC(=O)N[C@@H](CC(C)C)C(=O)N[C@@H](CCCNC(=N)N)C(=O)N[C@@H](CCCNC(=N)N)C(=O)N[C@@H](Cc1ccc(O)cc1)C(=O)N[C@H](C(=O)N[C@@H](Cc1cnc[nH]1)C(=O)N[C@@H](CC(C)C)C(=O)N[C@@H](CC(C)C)C(=O)N[C@@H](Cc1ccc(O)cc1)C(=O)N[C@@H](C)C(=O)N[C@H](C(N)=O)[C@@H](C)O)C(C)C)C[C@@H]3O[C@H]1C[C@H](N)[C@H](O)[C@H](C)O1 (X1-LRRYVHLLYAT-NH2)	7.5 µM	31.1 to 33.1 min	
COc1cccc2c1C(=O)c1c(O)c3c(c(O)c1C2=O)C[C@@](O)(/C(C)=N/OCC(=O)N[C@@H](CC(C)C)C(=O)N[C@@H](CCCNC(=N)N)C(=O)N[C@@H](CCCNC(=N)N)C(=O)N[C@@H](Cc1ccc(O)cc1)C(=O)N[C@H](C(=O)N[C@@H](Cc1cnc[nH]1)C(=O)N[C@@H](CC(C)C)C(=O)N[C@H](C(=O)N[C@@H](Cc1ccc(O)cc1)C(=O)N[C@@H](C)C(=O)N[C@H](C(N)=O)[C@@H](C)O)[C@@H](C)O)C(C)C)C[C@@H]3O[C@H]1C[C@H](N)[C@H](O)[C@H](C)O1 (X1-LRRYVHLTYAT-NH2)	21.7 µM		29 min
COc1cccc2c1C(=O)c1c(O)c3c(c(O)c1C2=O)C[C@@](O)(/C(C)=N/OCC(=O)N[C@@H](CC(C)C)C(=O)N[C@@H](CCCNC(=N)N)C(=O)N[C@@H](CCCNC(=N)N)C(=O)N[C@@H](Cc1ccc(O)cc1)C(=O)N[C@H](C(=O)N[C@@H](Cc1cnc[nH]1)C(=O)N[C@@H](CC(C)C)C(=O)N[C@@H](CCC(=O)O)C(=O)N[C@@H](Cc1ccc(O)cc1)C(=O)N[C@@H](C)C(=O)N[C@H](C(N)=O)[C@@H](C)O)C(C)C)C[C@@H]3O[C@H]1C[C@H](N)[C@H](O)[C@H](C)O1 (X1-LRRYVHLEYAT-NH2)	29.5 µM	29.3 to 31.2 min	
COc1cccc2c1C(=O)c1c(O)c3c(c(O)c1C2=O)C[C@@](O)(/C(C)=N/OCC(=O)N[C@@H](CC(C)C)C(=O)N[C@@H](CCCNC(=N)N)C(=O)N[C@@H](CCCNC(=N)N)C(=O)N[C@@H](Cc1ccc(O)cc1)C(=O)N[C@H](C(=O)N[C@@H](Cc1cnc[nH]1)C(=O)N[C@@H](CC(C)C)C(=O)N[C@@H](Cc1ccccc1)C(=O)N[C@@H](Cc1ccc(O)cc1)C(=O)N1CCC[C@H]1C(=O)N[C@H](C(N)=O)[C@@H](C)O)C(C)C)C[C@@H]3O[C@H]1C[C@H](N)[C@H](O)[C@H](C)O1 (X1-LRRYVHLFYPT-NH2)	10.9 µM		31.6 min
COc1cccc2c1C(=O)c1c(O)c3c(c(O)c1C2=O)C[C@@](O)(/C(C)=N/OCC(=O)N[C@@H](CC(C)C)C(=O)N[C@@H](CCCNC(=N)N)C(=O)N[C@@H](CCCNC(=N)N)C(=O)N[C@@H](Cc1ccc(O)cc1)C(=O)N[C@H](C(=O)N[C@@H](Cc1cnc[nH]1)C(=O)N[C@@H](CC(C)C)C(=O)N[C@@H](Cc1ccccc1)C(=O)N[C@@H](Cc1ccc(O)cc1)C(=O)N[C@@H](CO)C(=O)N[C@H](C(N)=O)[C@@H](C)O)C(C)C)C[C@@H]3O[C@H]1C[C@H](N)[C@H](O)[C@H](C)O1 (X1-LRRYVHLFYST-NH2)	17.7 µM	32.1 to 32.9 min	
COc1cccc2c1C(=O)c1c(O)c3c(c(O)c1C2=O)C[C@@](O)(/C(C)=N/OCC(=O)N[C@@H](CC(C)C)C(=O)N[C@@H](CCCNC(=N)N)C(=O)N[C@@H](CCCNC(=N)N)C(=O)N[C@@H](Cc1ccc(O)cc1)C(=O)N[C@H](C(=O)N[C@@H](Cc1cnc[nH]1)C(=O)N[C@@H](CC(C)C)C(=O)N[C@@H](Cc1ccccc1)C(=O)N[C@@H](Cc1ccc(O)cc1)C(=O)N[C@@H](CCC(=O)O)C(=O)N[C@H](C(N)=O)[C@@H](C)O)C(C)C)C[C@@H]3O[C@H]1C[C@H](N)[C@H](O)[C@H](C)O1 (X1-LRRYVHLFYET-NH2)	54.3 µM	31.9 to 33.1 min	

Continued, values first:

IC50 (HT-29)	Retention time [1]	Retention_time [1]	Structure (SMILES)
28 µM	29 to 30.8 min		COc1cccc2c1C(=O)c1c(O)c3c(c(O)c1C2=O)C[C@@](O)(/C(C)=N/OCC(=O)N[C@@H](CC(C)C)C(=O)N[C@@H](CCCNC(=N)N)C(=O)N[C@@H](CCCNC(=N)N)C(=O)N[C@@H](Cc1ccc(O)cc1)C(=O)N[C@H](C(=O)N[C@@H](Cc1cnc[nH]1)C(=O)N[C@@H](CC(C)C)C(=O)N[C@@H](CC(N)=O)C(=O)N[C@@H](Cc1ccc(O)cc1)C(=O)N[C@@H](C)C(=O)N[C@H](C(N)=O)[C@@H](C)O)C(C)C)C[C@@H]3O[C@H]1C[C@H](N)[C@H](O)[C@H](C)O1 (X1-LRRYVHLNYAT-NH2)
11.5 µM	30.5 to 32 min		COc1cccc2c1C(=O)c1c(O)c3c(c(O)c1C2=O)C[C@@](O)(/C(C)=N/OCC(=O)N[C@@H](CC(C)C)C(=O)N[C@@H](CCCNC(=N)N)C(=O)N[C@@H](CCCNC(=N)N)C(=O)N[C@@H](Cc1ccc(O)cc1)C(=O)N[C@H](C(=O)N[C@@H](Cc1cnc[nH]1)C(=O)N[C@@H](CC(C)C)C(=O)N[C@@H](Cc1ccccc1)C(=O)N[C@@H](Cc1ccc(O)cc1)C(=O)N[C@@H](CCCCN)C(=O)N[C@H](C(N)=O)[C@@H](C)O)C(C)C)C[C@@H]3O[C@H]1C[C@H](N)[C@H](O)[C@H](C)O1 (X1-LRRYVHLFYKT-NH2)
15.4 µM		31.8 min	COc1cccc2c1C(=O)c1c(O)c3c(c(O)c1C2=O)C[C@@](O)(/C(C)=N/OCC(=O)N[C@@H](CC(C)C)C(=O)N[C@@H](CCCNC(=N)N)C(=O)N[C@@H](CCCNC(=N)N)C(=O)N[C@@H](Cc1ccc(O)cc1)C(=O)N[C@H](C(=O)N[C@@H](Cc1cnc[nH]1)C(=O)N[C@@H](CC(C)C)C(=O)N[C@@H](Cc1ccccc1)C(=O)N[C@@H](Cc1ccc(O)cc1)C(=O)N[C@@H](CC(N)=O)C(=O)N[C@H](C(N)=O)[C@@H](C)O)C(C)C)C[C@@H]3O[C@H]1C[C@H](N)[C@H](O)[C@H](C)O1 (X1-LRRYVHLFYNT-NH2)
50.3 µM	28.2 to 30.1 min		COc1cccc2c1C(=O)c1c(O)c3c(c(O)c1C2=O)C[C@@](O)(/C(C)=N/OCC(=O)N[C@@H](CC(C)C)C(=O)N[C@@H](CCCNC(=N)N)C(=O)N[C@@H](CCCNC(=N)N)C(=O)N[C@@H](Cc1ccc(O)cc1)C(=O)N[C@H](C(=O)N[C@@H](Cc1cnc[nH]1)C(=O)N[C@@H](CC(C)C)C(=O)N[C@@H](CCCCN)C(=O)N[C@@H](Cc1ccc(O)cc1)C(=O)N[C@@H](C)C(=O)N[C@H](C(N)=O)[C@@H](C)O)C(C)C)C[C@@H]3O[C@H]1C[C@H](N)[C@H](O)[C@H](C)O1 (X1-LRRYVHLKYAT-NH2)
		26.1 min	COc1cccc2c1C(=O)c1c(O)c3c(c(O)c1C2=O)C[C@@](O)(/C(C)=N/OCC(=O)N[C@H](C(=O)N[C@@H](Cc1cnc[nH]1)C(=O)N[C@@H](CC(C)C)C(=O)NCC(=O)N[C@@H](Cc1ccc(O)cc1)C(=O)N[C@@H](C)C(=O)N[C@H](C(N)=O)[C@@H](C)O)C(C)C)C[C@@H]3O[C@H]1C[C@H](N)[C@H](O)[C@H](C)O1 (X1-VHLGYAT-NH2)
38.4 µM	30.8 to 31.7 min		COc1cccc2c1C(=O)c1c(O)c3c(c(O)c1C2=O)C[C@@](O)(/C(C)=N/OCC(=O)N[C@@H](CC(C)C)C(=O)N[C@@H](CCCNC(=N)N)C(=O)N[C@@H](CCCNC(=N)N)C(=O)N[C@@H](Cc1ccc(O)cc1)C(=O)N[C@H](C(=O)N[C@@H](Cc1cnc[nH]1)C(=O)N[C@@H](CC(C)C)C(=O)N[C@@H](Cc1ccc(O)cc1)C(=O)N[C@@H](Cc1ccc(O)cc1)C(=O)N[C@@H](C)C(=O)N[C@H](C(N)=O)[C@@H](C)O)C(C)C)C[C@@H]3O[C@H]1C[C@H](N)[C@H](O)[C@H](C)O1 (X1-LRRYVHLYYAT-NH2)
